Test results published in publication PMC11401921 (Nature Communications, 2024).
Read-outs that look alike come from different tables or passages of the source.

How the values were obtained:
[1] = tested on: Arabidopsis thaliana seeds (WT Col-0 and mutants); assay: Seed germination assay; format: in vivo; conditions: ABA 1 µM
How it was run: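 WT Col-0 and mutant seeds (pyr1/pyl1/pyl2/pyl4, pyl3/pyl7/pyl9/pyl11/pyl12, PYL4 overexpression) were stratified for 4 days. They were sown on half-strength MS agar with 1% sucrose containing 0.05% DMSO, 1 µM ABA, 1 µM test compound, or both. Each treatment used 40 seeds per plate on three plates, at 22 °C under long days. Seeds were scored daily as germinated when green cotyledons appeared.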

[2] = tested on: Arabidopsis WT (Col) seedlings; assay: GO analysis of DEGs; format: in vivo, Arabidopsis thaliana; conditions: unique DEGs
How it was run: (§1)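 Ten-day-old WT Col seedlings were mock-treated or exposed to 50 μM ABA or test compound for 3 h, in biological duplicates. Total RNA was sequenced as 50 bp paired-end reads, about 20 million per sample. Reads were mapped to the Arabidopsis gene model and counted per gene, then tested for differential expression. DEGs were subjected to GO analysis.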

[3] = tested on: Arabidopsis WT (Col) seedlings; assay: RNA-Seq transcriptome analysis; format: in vivo, Arabidopsis thaliana; conditions: ten-day-old plants, 50 μM, 3 h
How it was run: as §1

PYL1 [4] = target: T1, PYL1 (Arabidopsis thaliana, UniProt Q8VZS8); conditions: PYL1, literature value; cited from earlier work
T1 sequence (Q8VZS8 1-221): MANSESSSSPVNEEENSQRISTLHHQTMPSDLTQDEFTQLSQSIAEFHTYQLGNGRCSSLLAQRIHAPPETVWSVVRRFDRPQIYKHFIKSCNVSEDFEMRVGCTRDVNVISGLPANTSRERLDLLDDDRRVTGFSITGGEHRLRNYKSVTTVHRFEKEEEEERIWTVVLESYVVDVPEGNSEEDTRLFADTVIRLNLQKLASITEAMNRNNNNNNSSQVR

PYR1 dimer = target: T2, PYR1 dimer (Arabidopsis thaliana, UniProt O49686); assay: SEC-MALLS protein oligomeric state; conditions: 1 mM chemical(s), PYR1 80 μM
T2 sequence (O49686 1-191): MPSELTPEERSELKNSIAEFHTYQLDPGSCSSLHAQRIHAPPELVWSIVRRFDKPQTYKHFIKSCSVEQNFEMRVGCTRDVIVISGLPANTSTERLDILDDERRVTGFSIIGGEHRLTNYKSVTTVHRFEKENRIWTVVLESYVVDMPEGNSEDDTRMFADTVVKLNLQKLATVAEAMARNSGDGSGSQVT
How it was run: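 Size exclusion used a Superdex S200 column in 20 mM Tris pH 7.5, 150 mM NaCl, 1 mM β-mercaptoethanol, at 20 °C and 0.5 ml/min. The equilibration buffer held 1 mM ABA, 1 mM test compound, or both. Receptor was injected at 80 μM. Weight-averaged molar mass was calculated from on-line MALLS with a 690 nm laser.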

PYL1 [5] = target: T1, PYL1; assay: ITC binding to PYL1
How it was run: (§2)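 Full-length N-terminal His6-tagged receptor was expressed in E. coli BL21(DE3) and purified by Ni-NTA, ion exchange and gel filtration, with the tag removed. ITC ran at 25 °C in 25 mM HEPES, 100 mM NaCl, pH 7.5, using degassed ligand dissolved in the same buffer. Final protein was 50–100 μM and ligand 500–1000 μM.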

PYR1 = target: T3, PYR1 (Arabidopsis thaliana, UniProt O49686); assay: ITC binding to PYR1; conditions: PYR1 wild type
T3 sequence (O49686 1-191): T2 sequence (O49686 1-191)
How it was run: as §2

[6] = tested on: HAB1 with PYR1, PYL1, PYL2, PYL3, PYL5, PYL6 and PYL10; assay: Phosphatase assay, HAB1 with all seven tested PYLs; format: biochemical, Arabidopsis thaliana; conditions: 5 μM ABA
How it was run: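 Recombinant His-tagged HAB1 phosphatase activity was measured with a Ser/Thr phosphatase assay system. Receptor:HAB1 was 0.4:0.4 μM (1:1) for PYR1, PYL1, PYL2 and PYL3, and 0.8:0.4 μM (2:1) for PYL5, PYL6 and PYL10. Mixtures were incubated with 5 μM ABA, 50 μM test compound, or both. Three biological replicates were run.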

seed germination = conditions: cited from earlier work

Row | SMILES | germination rate ([1]; 4OE seeds) | germination phenotype ([1]; 1124 (pyr1/pyl1/pyl2/pyl4) seeds) | germination rate ([1]; 3791112 seeds) | germination rate ([1]; WT seeds) | number of genes involved in seed germination induced (GO:0009845) [2] | number of genes specifically responsive [3] | number of differentially expressed genes (DEGs) induced ([3]; relative to DMSO) | Kd (PYL1 [4]) | elution volume of PYR1 (PYR1 dimer) | molecular mass of PYR1 (PYR1 dimer; dimer theoretical 43 kDa) | Kd (PYL1 [5]) | Kd (PYR1) | inhibition of HAB1 activity [6] | activity in inhibiting seed germination relative to ABA (seed germination)
1 | CC1=CC(=O)CC(C)(C)[C@@]1(O)/C=C/C(C)=C\C(=O)O [ABA, Abscisic acid] | lower than 30% | ABA insensitive phenotype | lower than 30% | lower than 30% | 28 | 2602 | 3366 | ~50 µM | 16.02 to 17.05 mL | 22 ± 2 kDa | 23.5 µM | 22 µM | ≥ 70% | 
2 | N#Cc1c(C2CC2)cc(CC(=O)NC2(C(=O)O)CCCCC2)cc1C1CC1 [opabactin] |  |  |  |  |  |  |  |  |  |  |  |  |  | ~ 10 fold
